# Assay: Toxicity liver stage against HepG2, at 10uM
# Type: cell-based
# Design: test concentration 10 uM, cell line HepG2-A16-CD81EGFP
# Conditions: human, HepG2-A16-CD81EGFP cells; read-out: INHIBITION
# Method in brief: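 Uninfected HepG2-A16-CD81EGFP cells, 3 × 10^3 per well, 1536-well, plated on prespotted compound at 10 μM final, parasite-free screening media added to match infected plates; puromycin 10 μM positive, DMSO 0.5% negative; run in parallel with 48 h PbLuc assay at 37 °C, 5% CO2; viability by CellTiter-Glo luminescence, normalized to controls.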
row,SMILES,cytotoxicity at 10 µM [%]
1,CCN(CC)CCNCC1CCOC(C)(C)C1 (configuration not stated),-6.87
2,CC(C)(C)OCC1CN(CC2CC2)S(=O)(=O)c2cnccc2O1 (configuration not stated),-1.16
3,COCCNC(=O)Cn1ccc2ccc(F)cc21,2.14
4,CC(=O)Nc1ccc(OCc2noc(C(=O)N3CCCCC3)n2)cc1,-3.68
5,O=C(CCc1nc2cccnc2[nH]1)Nc1ccc2c(c1)OCC(=O)N2,6.78
6,COc1ccccc1OCC(=O)NCC(O)(c1cccs1)C1CC1 (configuration not stated),-5
7,COC1CCN(C(=O)CCn2ccc(=O)[nH]c2=O)CC1,-4.73
8,COc1cc(N2C[C@H]3CN(CCN4CCCC4)C(=O)[C@H]3C2)ncn1,12.7
9,Cn1cc(CN2C[C@@H]3COC[C@]3(C(=O)N3CCCO3)C2)cn1,12.1
10,CCOC1CC2(CCN(CCO)CC2)c2ccc(C)cc21 (configuration not stated),9.01
11,O=C(C1CN(Cc2ccoc2)CC12CCOCC2)N1CCCC1 (configuration not stated),11.2
12,Cc1cnc(N2CCC3(CC2)CC3C(=O)NCC2CC2)nc1 (configuration not stated),6.34
13,O=S(=O)(C1CC1)N1CCOCC2(CN(c3ncccn3)CCO2)C1 (configuration not stated),6.37
14,CC(=O)N1CC(=O)N(c2ccccc2)CC12CCN(Cc1ccsc1)C2 (configuration not stated),13.4
15,O=C(O)c1ccc2c(c1)C1(CCCCC1)CN2C(=O)c1cccc(F)c1,2.49
16,CCCS(=O)(=O)N1CCC2(CCN(Cc3cccc(F)c3)C2=O)C1 (configuration not stated),8.07
17,O=C(O)c1nnn(-c2cc(F)cc(F)c2)c1-c1ccncc1,7.16
18,O=S(=O)(NC1=NCN(CCc2cccs2)CN1)c1ccc(Cl)cc1,-2.03
19,CNC(=O)CSc1nc2c(cnn2Cc2ccc(F)cc2)c(=O)[nH]1,-16
20,O=C(C1CCOCC1)N1CCC2(CC1)CC(Oc1ccccc1)CO2 (configuration not stated),-17.3
21,COCC1COCCC12CCN(C(=O)CCc1ccccc1)CC2 (configuration not stated),-9.8
22,CC(C)NC(=O)c1nn(C)c(NC(=O)Cc2ccccc2)c1F,-1.73
23,Cc1nn(C)c2cnn(Cc3ccc(C(=O)NC4CC4)o3)c12,9.43

row,SMILES,cytotoxicity at 10 µM [%]
1,CSCc1cccc(S(=O)(=O)NCCCO)c1,-7.5
2,Cc1nccn1[C@@H]1CC[C@@H](N(C)S(=O)(=O)c2cccc(F)c2)[C@H]1O,-2.4
3,Cc1cnc(C(=O)N(C)[C@@H]2CCC[C@@H](Oc3ccccc3)[C@@H]2O)cn1,-15.3
4,CNC(=O)c1ccc(C2CCCN(C(=O)c3c(C)noc3C)C2)nc1 (configuration not stated),-9.88
5,O=C(N1CCCCC1)N1CCCC(c2ncncc2-c2ccncc2)C1 (configuration not stated),-32.1
6,CCCC(=O)N1CCC(c2nc(O)c3c(n2)CCN(C2CCCC2)C3)C1 (configuration not stated),9.34
7,O=C(c1cnccn1)N1CCC(Cc2cnc3[nH]ccc3c2)CC1,-18.6
8,CCN1CCCC(c2nc(O)c3cc(C)ccc3n2)C1 (configuration not stated),8.02
9,NCCC(=O)N1CCC2(CC1)CN(C(=O)c1ccc(Cl)cc1)CCO2,3.1
10,CN1CCN(C2CCN(CC(O)c3ccccc3F)CC2)C1=O (configuration not stated),-0.275
11,CC(NCCn1cccn1)c1ccc(F)cc1F (configuration not stated),1.99
12,CC(c1nc(C2CC2)no1)N1CCc2c(ncn2C2CC2)C1 (configuration not stated),-2.52
13,COCCCN(Cc1ccncc1)C(=O)C1COc2ccccc2C1 (configuration not stated),11.5
14,OC1(CN2CCOC(Cn3cncn3)C2)CCCCC1 (configuration not stated),9.87
15,CN1CCCC(N(C)C(=O)c2ccc(NC(=O)c3ccc[nH]3)cc2)C1 (configuration not stated),-11.4
16,CC(C)CN1CCC(NC(=O)NCCC(=O)NCc2ccccc2)CC1,1.64
17,NC(=O)C1CCN(C(=O)NCc2ccccc2Cn2ccnc2)CC1,-0.302
18,CC(C)CN(Cc1nnc(-c2ccco2)o1)CC(C)C,0.0773
19,Cc1cc(CN2CCN(C(C)c3nc(C(C)C)no3)CC2)no1 (configuration not stated),3.29
20,CC(=O)N1CCN(CCNS(=O)(=O)c2cc(F)ccc2C)CC1,5.42
21,CC(C)c1nnc2n1CC(CNCc1ccc3c(c1)OCCO3)CC2 (configuration not stated),-5.92
22,CSc1ccc(NCc2csc(CS(C)(=O)=O)n2)cc1F,-9.99
23,Cn1nnc2cc(C(=O)NS(=O)(=O)c3ccc(F)cc3)ccc21,5.46

row,SMILES,cytotoxicity at 10 µM [%]
1,O=C(c1ccc(N2CCCC2)nc1)N1CCCC(c2nccs2)C1 (configuration not stated),15.4
2,COCCNC(C)c1ccc(-c2cccnc2)cc1 (configuration not stated),2.7
3,COCCN1CCN(CC(O)c2ccc(C(F)(F)F)cc2)CC1 (configuration not stated),-10.7
4,COc1ccccc1N1CCC(CNS(=O)(=O)c2c(C)nn(C)c2C)C1 (configuration not stated),-21.8
5,CC(=O)NCCC(=O)NC1(c2ccc(Cl)c(Cl)c2)CC1,7.49
6,CSC(C)(C)CNC(=O)NCc1cccc(-n2ccnc2)c1,32.9
7,CC(=O)Nc1ccc(F)c(S(=O)(=O)NC(C)(C)C)c1,1.15
8,N#Cc1ccc(CNC(=O)NCCC(=O)NC2CCCC2)c(F)c1,3.79
9,Cc1nn(CCO)c(C)c1CN1CCN(C2CCCCC2)C(=O)C1,0.541
10,O=C(O)[C@H]1C[C@@H](C(=O)NCc2ccncc2)CN(Cc2ccccc2)C1,-138
11,Cc1cnc(C(=O)N2CC(=O)N(c3ccccc3Cl)CC2C)cn1 (configuration not stated),-8.23
12,CN1CCCC(CCC(=O)NCCCn2ncc3ccccc32)C1 (configuration not stated),2.39
13,Cc1cc2ccccc2n1CCC(=O)N1CCCC1Cn1cccn1 (configuration not stated),2.15
14,COc1cc(NC(=O)NCc2ccccn2)cc(OC)c1,-4.13
15,CCc1cccc(OCCCN(C)C(=O)CN2CCNC2=O)c1,-2.48
16,CC(C)n1ccnc1C1CCN(C(=O)C2COc3ccccc3O2)CC1 (configuration not stated),-8.28
17,COc1ccc2c(c1)OCC(CNC(=O)c1ccc(=O)n(C)c1)C2 (configuration not stated),-11.2
18,COCCN1CCCC1c1nccnc1Nc1nc(C)cs1 (configuration not stated),6.02
19,Cc1cnn(CC2CN(Cc3cccc(C(N)=O)c3)CCO2)c1 (configuration not stated),-1.52
20,O=C(c1ccc2nncn2c1)N1CCCC(n2ccnc2)C1 (configuration not stated),-1.14
21,CC(C)Cn1nnnc1SC(C(=O)NCc1cccnc1)C(C)C (configuration not stated),-4.05
22,CN(Cc1ccccn1)C1CCCN(Cc2noc(C3CC3)n2)C1 (configuration not stated),1.82
23,Cc1nnc(CN2CCCC2c2c(C)nn(C)c2Cl)o1 (configuration not stated),0.174

row,SMILES,cytotoxicity at 10 µM [%]
1,c1ccc(-n2ccc(CNCC3CCCN3c3cccnn3)n2)cc1 (configuration not stated),-10.2
2,Cc1nn(C)c(N2CCOCC2)c1CNC(C)c1cccs1 (configuration not stated),-1.47
3,CCOc1cc(C(=O)N2CCCC(c3noc(CC)n3)C2)ccn1 (configuration not stated),-3.65
4,O=C(NCCn1nc2ccccn2c1=O)c1scnc1Cl,-13.9
5,CCC1c2ccsc2CCN1C(=O)NCc1cccnc1N(C)C (configuration not stated),-17.4
6,Cc1ncsc1C(=O)N1CCCC(n2cncn2)C1 (configuration not stated),0.364
7,Cc1cc(C)n(C2CCCN(C(=O)CCCc3ccccn3)C2)n1 (configuration not stated),-16.3
8,CC(C)c1nc(C2CCCN2Cc2ccno2)no1 (configuration not stated),-6.85
9,O=C(C1CCCC1)N1CCN(Cc2nc(-c3ccco3)no2)CC1,-7.84
10,Cc1ccc(C(CNC(=O)NCc2cc[nH]n2)N2CCOCC2)o1 (configuration not stated),-8.78
11,CCC1CN(CC(=O)Nc2sccc2C#N)CCO1 (configuration not stated),-9.29
12,CCn1cnnc1C1CCN(C(=O)c2cnc(C3CC3)s2)CC1,-7.59
13,Cn1c(C2CC2)nc2c1CCN(CC(=O)Nc1nncs1)C2,-6.44
14,O=C(NCc1cc[nH]n1)NCC(O)COc1cccc(F)c1 (configuration not stated),10.3
15,O=C(NCc1ccccc1-n1cccn1)N1CCN2CCCCC2C1 (configuration not stated),-1.2
16,O=S(=O)(NCc1ccccc1Cn1cncn1)C1CCCC1,0.674
17,Cc1nc(C)n(C2CCCN(C(=O)c3cc(C(N)=O)cs3)C2)n1 (configuration not stated),-6.86
18,CCc1ccc(OCC(O)CN2CCC(O)CC2)cc1 (configuration not stated),3.99
19,CCn1cc(CN2CCCN(C(=O)c3ccn(C)c(=O)c3)CC2)cn1,-0.794
20,COc1ccc(CNCC(C)Oc2ccccn2)cc1Cl (configuration not stated),7.36
21,O=C(c1ccoc1)N1C[C@@H]2[C@@H](C1)OCC(=O)N2Cc1cccnc1,3.33
22,CN1CCO[C@@H]2CN(S(=O)(=O)c3ccc(F)cc3)CC[C@@H]2C1,2.56
23,CN1CC(=O)N(c2ccccc2)CC12CCN(C(=O)c1cccs1)C2 (configuration not stated),-79.3

row,SMILES,cytotoxicity at 10 µM [%]
1,Cn1cc(C[C@H]2[C@H](N3CCOCC3)CCN2C(=O)c2ccco2)cn1,2.44
2,Cn1cc(CN2CC[C@H](O)[C@@H]2Cc2ccccc2)cn1,-73
3,CN(C)[C@@H]1CN(Cc2cnn(C)c2)[C@@H]2COC[C@H]12,7.37
4,NCCNS(=O)(=O)Cc1ccc(Br)cc1,19.4
5,COCCN1CCCc2sc(C(=O)Nc3ccc(C)nc3)nc21,5.92
6,Cc1noc(C)c1CN1CC[C@H]2OCC[C@@]2(C(=O)NC2CCCC2)C1,-75.7
7,O=C(C1=CCCC1)N1CC[C@]2(C[C@H](OCc3cccnc3)CO2)C1,11.7
8,Cc1ccoc1C(=O)N1CCn2nnc(COc3cccnc3)c2C1,-82.5
9,c1cc(CN2CCCC23CCCN(Cc2ccoc2)C3)ccn1 (configuration not stated),2.25
10,Cc1csc2nc3n(c(=O)c12)CCN(Cc1c[nH]cn1)CC3,-18.8
11,CN1C(=O)CCCC12CCCN(Cc1nccs1)C2 (configuration not stated),11.4
12,Cn1cc(CN2CCOCC3(C2)CN(c2ccccc2)C(=O)CO3)cn1 (configuration not stated),0.436
13,CCOCC1CN(Cc2ccoc2)Cc2nn(C)cc21 (configuration not stated),-2.8
14,C[C@H](N)Cn1nc(-c2cccs2)oc1=O,-1.94
15,CC(C)n1ccc(-c2cc(C(=O)N3CCN(C)CC3)c3ccccn23)n1,9.49
16,c1nc2c(c(NC3CCC3)n1)CCNCC2,-1.28
17,Cn1cncc1CN1CCC2(CCCN2c2ncccn2)CC1,9.37
18,COCCN1CCN(S(C)(=O)=O)Cc2ccc(C)nc21,-5.06
19,NC(=O)c1cccc(CNCC=Cc2ccccc2)c1,5.62
20,CN(CCCOc1ccccc1Cl)C(=O)CN1C[C@H]2CC[C@@H](CC1=O)N2,-11.9
